Diaphorase act: counter-screen for diaphorase-based assays: diaphorase activators and chemical reducers | Diaphorase/resazurin coupled assay, resorufin fluorescence, 16 min; hits give high values; 1 = vehicle wells, 0 = NADH-free wells | activation factor at 20 µM | 190,000 tested, 0.005% active;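 active = diaphorase activity raised at least twofold by the compound at 20 µM; inactive = activation factor below 2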
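System – purified diaphorase enzyme from Clostridium kluyveri · Input – enzyme 0.07 U/mL final · Also added – final NADH 0.114 mM, resazurin 0.1 mM · Measured by – fluorescence of resorufin, 544 nm excitation, 590 nm emission · Timing – 16 min enzyme reaction, ambient temperature · Measure – resorufin increase flagging diaphorase activators or reducers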
Lmaj promast: inhibitors of Leishmania major promastigote growth; Leishmania major promastigotes, resazurin fluorescence viability; inhibition, % at 10 µM; 200,000 tested, 9% active; AID 1063; in the data active = inhibition above about 50%;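 note: promastigotes grown with compound for 44 hours at 28 °C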
WT yeast gro inh: growth inhibition of WT yeast, mitochondrial fusion screen; mitochondrial fusion phenotypic screen, WT strain; inhibition, % at 10 µM; 190,000 tested, 2.1% active; AID 1362; in the data active = inhibition above about 58%; tested in S. cerevisiae
ROMK primary: human ROMK K+ channel modulation, primary screen; B-score at 10 µM; Tet-inducible ROMK, thallium flux fluorescence; actives lie on both sides; 130,000 tested, 2% active; P48048;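 active = signal ratio slope over the read window, or its plate-corrected B-score, at least 3 SD from the plate mean, either direction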;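 note: B-score of the F/F0 ratio slope over 7 to 12 s after thallium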
Target sequence (P48048 whole entry, looked up): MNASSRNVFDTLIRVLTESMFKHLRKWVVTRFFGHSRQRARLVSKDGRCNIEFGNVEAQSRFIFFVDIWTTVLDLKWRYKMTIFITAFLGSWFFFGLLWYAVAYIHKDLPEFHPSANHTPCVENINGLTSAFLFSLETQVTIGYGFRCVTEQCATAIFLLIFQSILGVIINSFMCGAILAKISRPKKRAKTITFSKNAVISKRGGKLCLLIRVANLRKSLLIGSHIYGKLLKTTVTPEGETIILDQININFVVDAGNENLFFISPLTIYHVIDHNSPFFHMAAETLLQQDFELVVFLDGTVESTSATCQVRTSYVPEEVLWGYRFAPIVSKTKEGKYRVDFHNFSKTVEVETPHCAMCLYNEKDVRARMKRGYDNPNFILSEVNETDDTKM
KCC2 mod: modulates chloride dependent transport by human KCC2. B-score of Tl+ flux slope (higher = more flux/activation; lower = inhibition) at 10 µM. 190,000 tested, 2.2% active. Q9H2X9. KCC2 cells, thallium flux FluoZin-2 fluorescence;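 active = thallium flux slope and its plate-corrected score both differing from the plate sample mean at a set confidence after two filtering rounds, in either direction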;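 note: slope of fluorescence scaled to starting intensity during 10 to 20 s after thallium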
Diaph inh CS: counter-screen for diaphorase-based assays: diaphorase inhibitors and chemical oxidizers; 190,000 tested, 0.69% active; inhibition, % at 20 µM; diaphorase resazurin-to-resorufin fluorescence, NADH, 16 min; bacterial (C. kluyveri) enzyme, not human;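 active = primary screen inhibition at 20 µM above a set limit, cut at about 50% in these data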
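material = Clostridium kluyveri diaphorase enzyme | amount = 0.14 U/mL diaphorase, enzyme working solution | schedule = incubation 16 min, room temperature | detection = fluorescence of resorufin formed from resazurin, Ex 544/Em 590 nm | benchmarks = positive control minus NADH, DMSO neutral control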
KCC2 secondary: KCC2 (human) modulation, secondary assay; shares compounds with KCC2 mod; 3,700 tested, 15% active; HEK293-KCC2, thallium flux, FluoZin2 fluorescence; hits give high values; normalised thallium flux (F/F0 slope) at 10 µM;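 active = thallium flux slope above the same plate's solvent-only control mean plus 3 SD; inconclusive = the two replicate wells disagree; inactive = no significant difference from solvent-only control wells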
KCC2 bumet counter: bumetanide-insensitive thallium flux in KCC2 cells with ouabain, counter-screen; shares compounds with KCC2 mod; HEK293-KCC2 + bumetanide/ouabain, thallium flux FluoZin2; hits give high values; normalized thallium flux at 10 µM; 3,700 tested, 49% active; AID 1714;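 active = thallium entry rate above the same plate's blocked-transporter control wells by more than 3 SD; inconclusive = the two repeat wells disagree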;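 note: raw slope of fluorescence over initial fluorescence between 10 and 20 s after thallium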
KCC2 secondary2: KCC2 (human) modulation, second secondary assay. shares compounds with KCC2 mod. HEK293-KCC2, thallium flux FluoZin2 fluorescence; actives lie on both sides; F/F0 rise rate, 10–20 s post-thallium. normalized thallium flux at 10 µM. 3,700 tested, 23% active. AID 1715;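 active = thallium flux slope more than 3 SD above or below the plate's solvent-only control mean, mostly below; inconclusive = the two repeat wells disagreed; inactive = no significant shift from solvent-only controls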
HEK counter1: parental HEK flux effect, counter-screen; shares compounds with KCC2 mod; HEK293 parental cells, thallium flux FluoZin2, ouabain; baseline-ratio fluorescence slope, 10–20 s after thallium; thallium flux rate (normalised fluorescence) at 10 µM; 3,700 tested, 46% active; AID 1716;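 active = thallium flux rate significantly above the same plate's solvent-only control wells, beyond their mean plus 3 SD; inconclusive = the two replicate wells gave conflicting results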
KCC2 ouabain: confirmation of human KCC2 modulators with ouabain; shares compounds with KCC2 mod; HEK293-KCC2, thallium flux FluoZin2 fluorescence; bidirectional: low = inhibitor, high = activator; raw Tl+ flux slope (below DMSO = inhibition, above = activation) at 10 µM; 3,700 tested, 48% active; AID 1717;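 active = thallium flux slope beyond 3 SD from same-plate DMSO control mean in most replicates, usually higher, sometimes lower; inconclusive = repeat tests gave conflicting results; inactive = no significant difference from controls in most replicates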;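 note: slope of initial-normalized fluorescence between seconds 10 and 20 after thallium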
HEK counter2: counter-screen for KCC2 modulators: effect in parental HEK293 cells. AID 1718. shares compounds with KCC2 mod. 3,700 tested, 33% active. thallium flux FluoZin-2 fluorescence slope. thallium flux slope at 10 µM;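 active = thallium flux slope above the same plate's solvent-control mean plus 3 SD in both duplicate wells; inconclusive = duplicate wells that disagreed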;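 note: run without ouabain in cells lacking the KCC2 cotransporter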
A number is an active result; n = inactive; u = inconclusive; x = no result given. Hits are enriched below; roughly 12% of the tested compounds scored in any of these assays.

SMILES | Diaphorase act | Lmaj promast | WT yeast gro inh | ROMK primary | KCC2 mod | Diaph inh CS | KCC2 secondary | KCC2 bumet counter | KCC2 secondary2 | HEK counter1 | KCC2 ouabain | HEK counter2
COc1ccc(C(=O)Nc2nncs2)cc1S(=O)(=O)N1CC(c2ccccc2)CC1=O (stereo not given) | n | n | n | x | x | n | n | n | n | n | u | n
Cc1ccc(/C=N/n2c(-c3ccc(Cl)cc3)n[nH]c2=S)s1 | n | n | n | n | 10 | n | n | 0.012 | n | 0.016 | u | 0.015
COC(=O)NNC(=O)c1ccc(Cl)cc1Cl | n | n | n | n | n | n | x | x | x | x | x | x
COc1ccc(N2C(=S)N=C(Nc3ccccc3)C23CCCCC3)cc1 | n | n | n | x | 23 | n | u | 0.026 | n | 0.014 | 0.029 | 0.012
O=C(NCC1CCCN(C(=O)c2cccnc2)C1)c1ccc(-c2ccccc2)cc1 (stereo not given) | n | n | n | n | -7.6 | n | n | n | 0.027 | n | 0.016 | n
O=S(=O)(NC1CCCC1)c1cccc(S(=O)(=O)N2CCC(n3nnc4ccccc43)CC2)c1 | n | n | n | n | x | n | n | n | u | n | n | n
CCOC(=O)CON1C(=O)C(=O)N(OCC(=O)OCC)[C@H]2CCCC[C@H]21 | x | x | x | n | n | x | x | x | x | x | x | x
CCSc1nc(CC)c2c(c1C#N)CCCC2 | n | n | n | n | n | n | x | x | x | x | x | x
Cc1ccccc1-c1ccc(/C=C2/SC(N3CCOCC3)=NC2=O)o1 | x | x | x | x | n | x | x | x | x | x | x | x
Cc1c(-n2c(=S)[nH]c3ccccc3c2=O)c(=O)n(-c2ccccc2)n1C | n | n | n | x | n | n | x | x | x | x | x | x
O=C(O)CCSc1ncnc2sc(-c3ccccc3)cc12 | x | x | x | x | 51 | x | u | 0.056 | 0.043 | 0.056 | 0.055 | 0.033
O=C(Nc1ccccc1)OCCN1CCN(Cc2ccccc2)CCC1=O | n | n | n | n | n | n | x | x | x | x | x | x
Cc1cc(Cl)ccc1C(=O)C1CCCN(C(=O)c2n[nH]c3c2CCCC3)C1 (stereo not given) | n | n | n | x | x | n | x | x | x | x | x | x
COCCNC(=O)CSc1ncnc2sc(-c3ccccc3)cc12 | n | n | n | n | 7.5 | n | n | 0.021 | n | 0.014 | 0.022 | 0.017
O=C(NN=C1CCCCCCC1)c1ccc2ccccc2n1 | n | n | n | n | 22.5 | n | n | 0.0381 | u | 0.0265 | 0.035 | 0.0207
Cc1ncsc1C(=O)N1N=C2/C(=C/c3ccc(N4CCOCC4)cc3)CCCC2C1c1ccc(N2CCOCC2)cc1 (stereo not given) | n | n | n | x | n | n | x | x | x | x | x | x
c1ccc(Cc2nnc3sc(-c4ccco4)nn23)cc1 | n | n | n | x | n | n | x | x | x | x | x | x
CCn1c(SCC(=O)Nc2ccc(C(C)=O)cc2)nc2nc3c(cc2c1=O)CCCC3 | n | n | n | x | x | n | x | x | x | x | x | x
O=C(c1ccc(S(=O)(=O)c2cccc(Cl)c2)c([N+](=O)[O-])c1)N1CCN(c2ccccn2)CC1 | n | n | n | n | -5 | n | n | n | 0.022 | n | u | n
CCCC(=O)Nc1sc2c(c1C(=O)OCC)CC(C)(C)OC2 | x | n | n | n | x | x | x | x | x | x | x | x

Screens: PubChem, several laboratories
